≈ marks a conversion by molar mass, not a printed value.
Columns and labels:
Blood = experiment: Inhibition of LPS-stimulated TNFalpha production in human blood; type: functional
Monocyte = experiment: Inhibition of LPS-stimulated TNFalpha production in monocytes; type: functional, Homo sapiens
[1] = target: Mitogen-activated protein kinase kinase kinase 8 (Homo sapiens, UniProt P41279); experiment: Inhibition of Tpl2 by ELISA
[2] = Half life in Sprague-Dawley rat at 25 mg/kg, po; type: ADME, organism-based; set-up: dose 25 mg/kg, route oral; conditions: in vivo
In short: (§1)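 Female Sprague-Dawley rats were dosed by the iv or oral route. Parameters are reported as means of individual-animal pharmacokinetic values.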

[3] = target: Protein kinase C alpha type (Homo sapiens, UniProt P17252); experiment: Inhibition of PKCalpha
[4] = Bioavailability in Sprague-Dawley rat at 25 mg/kg, po; type: ADME, organism-based; conditions: in vivo; in short: as §1
[5] = Permeability at pH 7.4 by PAMPA method; type: ADME; conditions: read-out: permeability
In short: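 Passive permeability was measured by high-resolution PAMPA at pH 7.4.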

[6] = Volume of distribution at steady state in Sprague-Dawley rat at 5 mg/kg, iv; type: ADME, organism-based; set-up: dose 5 mg/kg, route intravenous; conditions: in vivo, read-out: Vss; in short: as §1
physchem = conditions: buffer, pH 7.4
[7] = Plasma clearance in Sprague-Dawley rat at 5 mg/kg, iv; type: ADME, organism-based; set-up: dose 5 mg/kg, route intravenous; in short: as §1
[8] = target: cAMP-dependent protein kinase (PKA) (Homo sapiens, UniProt P22694+P17612+P22612); experiment: Inhibition of PKA; type: protein assay
[9] = target: Ribosomal protein S6 kinase beta-1 (Homo sapiens, UniProt P23443); experiment: Inhibition of S6K
Rattus norvegicus = experiment: AUC (0 to infinity) in Sprague-Dawley rat at 25 mg/kg, po; type: ADME, organism-based, Plasma; set-up: dose 25 mg/kg, route oral; conditions: in vivo; in short: as §1
[10] = Half life in Sprague-Dawley rat at 5 mg/kg, iv; type: ADME, organism-based; set-up: dose 5 mg/kg, route intravenous; conditions: in vivo; in short: as §1
CaM kinase II = CaM kinase II (Homo sapiens, UniProt Q13557+Q13555+Q13554+Q9UQM7)
[11] = target: MAP kinase-activated protein kinase 2 (Homo sapiens, UniProt P49137); experiment: Inhibition of MK2
Cytochrome P450 3A4 = Cytochrome P450 3A4 (Homo sapiens, UniProt P08684)
[12] = target: Mitogen-activated protein kinase 14 (Homo sapiens, UniProt Q16539); experiment: Inhibition of p38alpha
[13] = target: Proto-oncogene tyrosine-protein kinase Src (Homo sapiens, UniProt P12931); experiment: Inhibition of Src
[14] = target: Epidermal growth factor receptor (Homo sapiens, UniProt P00533)
CYP3A4 = CYP3A4 (Homo sapiens, UniProt P08684); experiment: Inhibition of CYP3A4 at 3 uM; type: ADME
[15] = target: Mitogen-activated protein kinase 8 (Homo sapiens, UniProt P45983); experiment: Inhibition of Jnk1
[16] = Metabolic stability in rat liver microsomes; type: ADME, Microsome
In short: (§2)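 Compound was incubated with liver microsomes from the stated species. Stability is expressed as parent half-life (t1/2, min). Metabolites were also profiled.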

[17] = Metabolic stability in human liver microsomes; type: ADME, Microsome; in short: as §2
[18] = Metabolic stability in mouse liver microsomes; type: ADME, Microsome; in short: as §2

Sequence of Ribosomal protein S6 kinase beta-1 (P23443 whole entry): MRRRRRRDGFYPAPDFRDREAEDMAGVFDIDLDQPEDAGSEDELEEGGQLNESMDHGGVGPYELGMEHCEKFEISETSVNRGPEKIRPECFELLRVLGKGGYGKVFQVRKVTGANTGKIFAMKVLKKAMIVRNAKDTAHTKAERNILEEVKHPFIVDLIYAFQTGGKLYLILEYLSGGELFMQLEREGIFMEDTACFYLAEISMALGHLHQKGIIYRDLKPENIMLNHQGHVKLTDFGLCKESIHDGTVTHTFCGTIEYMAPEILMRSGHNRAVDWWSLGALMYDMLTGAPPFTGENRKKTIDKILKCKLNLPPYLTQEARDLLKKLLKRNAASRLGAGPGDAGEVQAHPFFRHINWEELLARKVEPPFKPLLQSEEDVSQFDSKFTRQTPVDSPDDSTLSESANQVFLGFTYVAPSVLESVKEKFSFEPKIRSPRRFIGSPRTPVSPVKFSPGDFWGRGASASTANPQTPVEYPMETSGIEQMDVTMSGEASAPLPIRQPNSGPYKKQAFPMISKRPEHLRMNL
Sequence of Epidermal growth factor receptor (P00533 whole entry): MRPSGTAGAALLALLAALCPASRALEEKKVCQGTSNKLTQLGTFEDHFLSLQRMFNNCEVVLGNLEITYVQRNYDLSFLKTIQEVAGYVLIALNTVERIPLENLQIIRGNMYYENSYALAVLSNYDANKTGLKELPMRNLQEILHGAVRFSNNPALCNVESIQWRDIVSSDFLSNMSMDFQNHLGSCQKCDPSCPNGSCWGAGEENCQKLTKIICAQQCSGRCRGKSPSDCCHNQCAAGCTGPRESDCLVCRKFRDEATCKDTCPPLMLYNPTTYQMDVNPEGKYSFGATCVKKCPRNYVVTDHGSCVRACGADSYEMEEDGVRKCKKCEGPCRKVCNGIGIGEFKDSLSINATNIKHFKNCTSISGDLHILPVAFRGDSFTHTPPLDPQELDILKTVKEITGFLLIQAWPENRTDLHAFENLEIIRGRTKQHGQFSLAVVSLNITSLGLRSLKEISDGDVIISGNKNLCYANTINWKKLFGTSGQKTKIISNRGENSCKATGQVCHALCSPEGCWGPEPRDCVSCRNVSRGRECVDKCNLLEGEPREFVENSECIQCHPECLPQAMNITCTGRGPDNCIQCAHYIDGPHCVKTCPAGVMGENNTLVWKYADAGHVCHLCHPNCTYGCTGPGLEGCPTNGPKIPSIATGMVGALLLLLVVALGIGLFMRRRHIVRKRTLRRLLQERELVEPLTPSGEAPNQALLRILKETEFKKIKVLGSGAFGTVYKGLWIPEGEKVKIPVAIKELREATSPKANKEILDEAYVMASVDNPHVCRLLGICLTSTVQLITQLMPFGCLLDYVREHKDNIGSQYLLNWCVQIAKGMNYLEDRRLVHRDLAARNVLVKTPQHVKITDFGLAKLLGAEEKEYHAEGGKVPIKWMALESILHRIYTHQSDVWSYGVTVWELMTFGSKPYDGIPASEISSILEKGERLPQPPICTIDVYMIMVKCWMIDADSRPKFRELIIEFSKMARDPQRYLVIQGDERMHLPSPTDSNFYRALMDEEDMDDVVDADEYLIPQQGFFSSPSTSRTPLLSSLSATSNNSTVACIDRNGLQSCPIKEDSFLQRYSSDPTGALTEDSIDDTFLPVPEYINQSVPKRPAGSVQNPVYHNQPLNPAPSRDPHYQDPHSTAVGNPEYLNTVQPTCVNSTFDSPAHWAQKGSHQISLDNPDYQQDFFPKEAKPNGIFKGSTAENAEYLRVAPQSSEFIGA
Sequence of Mitogen-activated protein kinase 14 (Q16539 whole entry): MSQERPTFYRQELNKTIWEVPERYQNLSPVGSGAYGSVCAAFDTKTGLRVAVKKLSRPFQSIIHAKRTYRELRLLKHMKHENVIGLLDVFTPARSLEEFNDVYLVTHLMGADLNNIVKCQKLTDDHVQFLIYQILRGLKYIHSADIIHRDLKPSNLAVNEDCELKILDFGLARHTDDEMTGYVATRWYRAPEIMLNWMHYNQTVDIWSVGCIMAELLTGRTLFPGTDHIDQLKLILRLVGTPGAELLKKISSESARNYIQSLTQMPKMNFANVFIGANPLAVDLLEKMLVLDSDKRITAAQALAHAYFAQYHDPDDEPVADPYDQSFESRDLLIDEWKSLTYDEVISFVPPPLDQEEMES
Sequence of Mitogen-activated protein kinase kinase kinase 8 (P41279 whole entry): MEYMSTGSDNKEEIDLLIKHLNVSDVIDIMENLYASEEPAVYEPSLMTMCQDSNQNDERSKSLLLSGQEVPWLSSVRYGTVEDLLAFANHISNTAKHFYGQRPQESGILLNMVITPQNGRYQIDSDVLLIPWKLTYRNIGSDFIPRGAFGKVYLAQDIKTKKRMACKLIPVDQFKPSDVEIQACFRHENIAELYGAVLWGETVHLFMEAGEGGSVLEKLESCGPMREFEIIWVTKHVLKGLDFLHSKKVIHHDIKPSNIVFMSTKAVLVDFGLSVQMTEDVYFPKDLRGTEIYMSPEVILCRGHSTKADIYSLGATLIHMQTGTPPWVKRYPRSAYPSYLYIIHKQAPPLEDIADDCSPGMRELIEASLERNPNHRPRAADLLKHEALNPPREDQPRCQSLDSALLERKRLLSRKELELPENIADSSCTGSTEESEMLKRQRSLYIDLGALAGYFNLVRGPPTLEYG
Sequence of MAP kinase-activated protein kinase 2 (P49137 whole entry): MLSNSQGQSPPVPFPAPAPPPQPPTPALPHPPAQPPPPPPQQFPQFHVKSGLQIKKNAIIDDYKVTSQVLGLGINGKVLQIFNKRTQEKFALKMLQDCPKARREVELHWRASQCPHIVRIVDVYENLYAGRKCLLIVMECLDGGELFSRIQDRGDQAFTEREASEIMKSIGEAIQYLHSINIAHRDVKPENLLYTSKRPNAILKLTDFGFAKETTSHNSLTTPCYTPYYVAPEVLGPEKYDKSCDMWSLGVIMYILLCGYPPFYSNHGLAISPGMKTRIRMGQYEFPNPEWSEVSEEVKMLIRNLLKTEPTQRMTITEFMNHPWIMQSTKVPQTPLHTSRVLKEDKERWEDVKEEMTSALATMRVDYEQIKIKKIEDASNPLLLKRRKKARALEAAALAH
Sequence of Proto-oncogene tyrosine-protein kinase Src (P12931 2-536 limits assumed): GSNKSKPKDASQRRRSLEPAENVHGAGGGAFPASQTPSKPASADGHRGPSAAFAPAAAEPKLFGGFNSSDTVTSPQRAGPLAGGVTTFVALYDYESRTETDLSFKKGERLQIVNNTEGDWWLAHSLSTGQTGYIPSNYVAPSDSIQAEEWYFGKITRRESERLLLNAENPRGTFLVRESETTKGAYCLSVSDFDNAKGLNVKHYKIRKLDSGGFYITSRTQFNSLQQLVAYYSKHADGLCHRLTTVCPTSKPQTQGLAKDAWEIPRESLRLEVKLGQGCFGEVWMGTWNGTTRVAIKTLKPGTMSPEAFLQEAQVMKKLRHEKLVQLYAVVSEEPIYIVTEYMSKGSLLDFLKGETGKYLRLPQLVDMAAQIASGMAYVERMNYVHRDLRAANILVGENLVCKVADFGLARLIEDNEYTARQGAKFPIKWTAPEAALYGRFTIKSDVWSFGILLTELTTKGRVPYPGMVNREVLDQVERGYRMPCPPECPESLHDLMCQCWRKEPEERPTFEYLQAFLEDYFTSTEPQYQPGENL
Sequence of CYP3A4 (P08684 whole entry): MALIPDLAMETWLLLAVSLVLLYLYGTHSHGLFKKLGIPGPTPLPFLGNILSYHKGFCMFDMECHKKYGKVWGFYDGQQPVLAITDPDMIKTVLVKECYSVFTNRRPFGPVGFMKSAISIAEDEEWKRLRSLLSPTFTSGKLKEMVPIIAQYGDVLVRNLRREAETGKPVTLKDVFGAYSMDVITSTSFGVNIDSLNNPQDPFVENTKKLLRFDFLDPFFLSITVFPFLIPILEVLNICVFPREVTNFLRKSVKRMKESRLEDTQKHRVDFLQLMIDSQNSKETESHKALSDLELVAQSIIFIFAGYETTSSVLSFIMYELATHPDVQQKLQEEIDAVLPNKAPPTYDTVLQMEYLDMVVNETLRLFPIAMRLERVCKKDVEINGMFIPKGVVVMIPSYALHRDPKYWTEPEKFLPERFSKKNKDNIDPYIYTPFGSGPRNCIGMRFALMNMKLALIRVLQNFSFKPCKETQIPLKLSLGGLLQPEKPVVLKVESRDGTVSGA
Sequence of Cytochrome P450 3A4 (P08684 whole entry): as above

Compound: N#Cc1cnc2ccc(NCc3c[nH]cn3)cc2c1Nc1ccc(F)c(Cl)c1
- Activity (Blood): 3.3 µM
- Inhibitory concentration (Monocyte): 600 nM

Compound: N#Cc1cnc2c(Cl)cc(NCc3nn[nH]n3)cc2c1Nc1ccc(F)c(Cl)c1
- IC50 [1]: 0.002 µM
- Activity (Blood): >20 µM
- Inhibitory concentration (Monocyte): >5000 nM

Compound: N#Cc1cnc2c(Br)cc(NCc3cn[nH]n3)cc2c1Nc1ccc(F)c(Cl)c1
- half-life [2]: 3.9 h
- IC50 [3]: > 100 µM
- bioavailability [4]: 2%
- Papp [5]: < 5 ×10⁻⁶ cm/s
- Activity (Blood): 3.5 µM
- Vd [6]: 2.7 L/kg
- solubility (physchem): < 10 µg/mL
- clearance [7]: 29 mL/min/kg
- IC50 [8]: > 100 µM
- Inhibitory concentration (Monocyte): 74 nM
- IC50 [9]: > 100 µM
- AUC/dose (Rattus norvegicus): < 10 ng·kg·h/mg/mL
- half-life [10]: 3.2 h

Compound: CC(C)c1[nH]cnc1CNc1cc(Br)c2ncc(C#N)c(Nc3ccc(F)c(Cl)c3)c2c1
- Activity (Blood): >20 µM
- Inhibitory concentration (Monocyte): 2200 nM

Compound: CC(C)c1[nH]cnc1CNc1cc(Cl)c2ncc(C#N)c(Nc3ccc(F)c(Cl)c3)c2c1
- Activity (Blood): 5.8 µM

Compound: CCCc1[nH]cnc1CNc1cc(Cl)c2ncc(C#N)c(Nc3ccc(F)c(Cl)c3)c2c1
- IC50 [3]: > 40 µM
- IC50 (CaM kinase II): > 40 µM
- Papp [5]: < 5 ×10⁻⁶ cm/s
- Activity (Blood): 5.6 µM
- IC50 [11]: 62.7 µM
- Vd [6]: 12.2 L/kg
- IC50 (Cytochrome P450 3A4): 16 µM
- solubility (physchem): < 10 µg/mL
- clearance [7]: > 100 mL/min/kg
- IC50 [8]: 76.1 µM
- IC50 [12]: > 40 µM
- Inhibitory concentration (Monocyte): 220 nM
- IC50 [13]: > 40 µM
- IC50 [9]: 18.8 µM
- half-life [10]: 1.2 h

Compound: COC(=O)c1[nH]cnc1CNc1cc(Br)c2ncc(C#N)c(Nc3ccc(F)c(Cl)c3)c2c1
- Activity (Blood): >20 µM
- Inhibitory concentration (Monocyte): 2000 nM

Compound: CN(C)CCCc1[nH]cnc1CNc1cc(Cl)c2ncc(C#N)c(Nc3ccc(F)c(Cl)c3)c2c1
- Activity (Blood): 15.2 µM

Compound: N#Cc1cnc2c(Cl)cc(NCc3cccc(N4CCOCC4)n3)cc2c1Nc1ccc(F)c(Cl)c1
- IC50 [1]: 0.35 µM

Compound: N#Cc1cnc2c(Br)cc(NCc3cn(CCN4CCOCC4)cn3)cc2c1Nc1ccc(F)c(Cl)c1
- Activity (Blood): 8.95 µM
- solubility (physchem): 69 µg/mL (≈ 118 µM)
- Inhibitory concentration (Monocyte): 430 nM

Compound: CS(=O)(=O)CCn1cnc(CNc2cc(Br)c3ncc(C#N)c(Nc4ccc(F)c(Cl)c4)c3c2)c1
- Activity (Blood): >20 µM
- Inhibitory concentration (Monocyte): 1000 nM

Compound: N#Cc1cnc2c(Br)cc(NCc3c[nH]cn3)cc2c1Nc1ccc(F)c(Cl)c1
- IC50 [14]: 3.3 µM
- IC50 [1]: 0.01 µM
- Activity (Blood): >10 µM
- solubility (physchem): 2 µg/mL (≈ 4.24 µM)
- Inhibitory concentration (Monocyte): 370 nM

Compound: N#Cc1cnc2c(C(F)(F)F)cc(NCc3c[nH]cn3)cc2c1Nc1ccc(F)c(Cl)c1
- IC50 [14]: > 20 µM
- IC50 [1]: 0.16 µM
- Activity (Blood): >10 µM
- Inhibitory concentration (Monocyte): 600 nM

Compound: COc1cc(NCc2c[nH]cn2)cc2c(Nc3ccc(F)c(Cl)c3)c(C#N)cnc12
- IC50 [14]: 2.08 µM
- IC50 [1]: 0.13 µM
- Activity (Blood): >10 µM
- Inhibitory concentration (Monocyte): 3000 nM

Compound: C[S+]([O-])c1cc(NCc2c[nH]cn2)cc2c(Nc3ccc(F)c(Cl)c3)c(C#N)cnc12 (configuration not stated)
- IC50 [14]: 5 µM
- Activity (Blood): 13.3 µM
- Inhibitory concentration (Monocyte): 2130 nM

Compound: CN(C)C(=O)c1cc(NCc2c[nH]cn2)cc2c(Nc3ccc(F)c(Cl)c3)c(C#N)cnc12
- IC50 [14]: > 20 µM
- Activity (Blood): >10 µM
- Inhibitory concentration (Monocyte): >1000 nM

Compound: N#Cc1cnc2c(OCC(O)CO)cc(NCc3cnc[nH]3)cc2c1Nc1ccc(F)c(Cl)c1 (configuration not stated)
- IC50 [1]: 0.83 µM

Compound: N#Cc1cnc2c(Cl)cc(NCCc3c[nH]cn3)cc2c1Nc1ccc(F)c(Cl)c1
- Activity (Blood): >20 µM

Compound: N#Cc1cnc2c(Br)cc(NC(=O)Cc3cnc[nH]3)cc2c1Nc1ccc(F)c(Cl)c1
- IC50 [1]: > 5 µM

Compound: N#Cc1cnc2c(Cl)cc(NCc3cccnc3)cc2c1Nc1ccc(F)c(Cl)c1
- IC50 [14]: > 5 µM
- Activity (Blood): 20 µM
- Inhibitory concentration (Monocyte): >1000 nM

Compound: N#Cc1cnc2c(F)cc(NCc3c[nH]cn3)cc2c1Nc1ccc(F)c(Cl)c1
- IC50 [3]: > 40 µM
- IC50 [1]: 0.02 µM
- Activity (Blood): >10 µM
- IC50 [11]: > 40 µM
- inhibition at 3 µM (CYP3A4): 96%
- IC50 [8]: 10.3 µM
- IC50 [12]: > 40 µM
- Inhibitory concentration (Monocyte): 510 nM
- IC50 [13]: 20 µM
- IC50 [9]: > 40 µM

Compound: Cn1cncc1CNc1cc(Cl)c2ncc(C#N)c(Nc3ccc(F)c(Cl)c3)c2c1
- Activity (Blood): >20 µM

Compound: N#Cc1cnc2c(Cl)cc(NCC(=O)O)cc2c1Nc1ccc(F)c(Cl)c1
- IC50 [1]: 0.2 µM
- Activity (Blood): >20 µM
- Inhibitory concentration (Monocyte): >5000 nM

Compound: N#Cc1cnc2c(Cl)cc(NCc3cccc[n+]3[O-])cc2c1Nc1ccc(F)c(Cl)c1
- half-life [2]: 4.2 h
- IC50 [3]: > 40 µM
- IC50 (CaM kinase II): > 40 µM
- IC50 [14]: 2.9 µM
- bioavailability [4]: < 1%
- Papp [5]: < 5 ×10⁻⁶ cm/s
- Activity (Blood): 11.4 µM
- IC50 [11]: 40.1 µM
- Vd [6]: 1.6 L/kg
- IC50 (Cytochrome P450 3A4): 18 µM
- solubility (physchem): < 10 µg/mL
- clearance [7]: 38 mL/min/kg
- IC50 [8]: > 40 µM
- IC50 [12]: > 40 µM
- Inhibitory concentration (Monocyte): 1500 nM
- IC50 [13]: > 40 µM
- IC50 [9]: > 40 µM
- AUC/dose (Rattus norvegicus): < 10 ng·kg·h/mg/mL
- half-life [10]: 0.8 h

Compound: CC(=O)c1cc(NCc2c[nH]cn2)cc2c(Nc3ccc(F)c(Cl)c3)c(C#N)cnc12
- IC50 [14]: 0.156 µM
- Activity (Blood): >10 µM
- Inhibitory concentration (Monocyte): 580 nM

Compound: CCc1[nH]cnc1CNc1cc(Cl)c2ncc(C#N)c(Nc3ccc(F)c(Cl)c3)c2c1
- Activity (Blood): 7.5 µM

Compound: CN(C)CCCn1cc(CNc2cc(Br)c3ncc(C#N)c(Nc4ccc(F)c(Cl)c4)c3c2)nn1
- half-life [2]: 2.6 h
- IC50 [3]: > 40 µM
- Activity (Blood): 3.08 µM
- IC50 [11]: > 40 µM
- inhibition at 3 µM (CYP3A4): 66%
- IC50 [15]: > 40 µM
- IC50 [8]: > 40 µM
- IC50 [12]: > 40 µM
- Inhibitory concentration (Monocyte): 221 nM
- IC50 [13]: > 40 µM
- IC50 [9]: > 40 µM
- AUC/dose (Rattus norvegicus): < 10 ng·kg·h/mg/mL

Compound: Cn1nccc1CNc1cc(Br)c2ncc(C#N)c(Nc3ccc(F)c(Cl)c3)c2c1
- Activity (Blood): >20 µM
- Inhibitory concentration (Monocyte): 665 nM

Compound: N#Cc1cnc2c(Cl)cc(NCc3cnc[nH]3)cc2c1Nc1ccc(F)c(Cl)c1
- half-life [2]: 8.1 h
- IC50 [3]: 23.4 µM
- IC50 (CaM kinase II): > 40 µM
- IC50 [1]: 0.02 µM
- bioavailability [4]: 2%
- Papp [5]: < 5 ×10⁻⁶ cm/s
- Activity (Blood): 4.9 µM
- IC50 [11]: 40.2 µM
- half-life [16]: 0.583 h
- Vd [6]: 2.4 L/kg
- solubility (physchem): < 10 µg/mL
- clearance [7]: 19 mL/min/kg
- IC50 [8]: 40.1 µM
- IC50 [12]: 11.2 µM
- Inhibitory concentration (Monocyte): 350 nM
- half-life [17]: 0.517 h
- IC50 [13]: 19.9 µM
- IC50 [9]: > 100 µM
- half-life [18]: 0.383 h
- AUC/dose (Rattus norvegicus): 24 ng·kg·h/mg/mL
- half-life [10]: 4.4 h
